Experimental data published in ChEMBL document CHEMBL1158362, “4-Phenoxybutoxy-substituted heterocycles--a structure-activity relationship study of blockers of the lymphocyte potassium channel Kv1.3” (Eur J Med Chem, 2009).

What was measured:
[1] = biological target: Potassium voltage-gated channel subfamily A member 3 (Homo sapiens, UniProt P22001); experiment: Inhibition of Kv1.3 potassium channel expressed in mouse L929 cells by whole cell patch clamp; type: cell-based
Procedure, shortened: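 Currents were evoked by 500 ms pulses to 40 mV every 45 s. Each compound was run three times at 4–5 concentrations, each on a different cell. IC50 came from a Hill fit of the reduction in area under the current curve.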

[2] = biological target: Potassium voltage-gated channel subfamily A member 5 (Homo sapiens) (UniProt P22460); experiment: Inhibition of Kv1.5 potassium channel by whole cell patch clamp
Procedure, shortened: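 Currents were recorded by whole-cell patch clamp from MEL-C88 cells. Each compound was tested three times at 4–5 concentrations, each experiment on a different cell. IC50 came from a Hill-equation fit of the reduction in area under the current curve.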

[3] = Selectivity for Kv1.3 potassium channel over Kv1.5 potassium channel
[4] = Half life in po dosed rat; type: ADME, organism-based; details: in vivo
[5] = Half life in po dosed rhesus monkey; type: ADME, organism-based, Macaca mulatta; details: in vivo

Potassium voltage-gated channel subfamily A member 5 (Homo sapiens), sequence (P22460 whole entry): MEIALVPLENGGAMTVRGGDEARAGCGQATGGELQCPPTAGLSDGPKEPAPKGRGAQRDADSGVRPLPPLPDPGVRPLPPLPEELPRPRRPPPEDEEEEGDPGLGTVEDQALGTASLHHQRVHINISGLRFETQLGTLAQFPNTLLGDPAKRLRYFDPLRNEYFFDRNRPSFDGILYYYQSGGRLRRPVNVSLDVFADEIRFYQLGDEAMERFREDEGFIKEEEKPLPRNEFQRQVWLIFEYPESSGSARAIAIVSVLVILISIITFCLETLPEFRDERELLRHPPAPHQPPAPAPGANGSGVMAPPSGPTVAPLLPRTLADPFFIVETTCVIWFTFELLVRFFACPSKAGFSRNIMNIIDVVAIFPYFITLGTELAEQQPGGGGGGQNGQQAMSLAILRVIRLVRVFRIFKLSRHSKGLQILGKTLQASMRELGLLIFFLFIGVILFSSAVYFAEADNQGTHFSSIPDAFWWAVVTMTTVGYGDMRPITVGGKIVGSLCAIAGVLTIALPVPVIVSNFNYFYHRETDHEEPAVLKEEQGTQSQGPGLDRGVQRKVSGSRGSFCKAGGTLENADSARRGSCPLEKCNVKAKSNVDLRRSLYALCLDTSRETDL
Potassium voltage-gated channel subfamily A member 3, sequence (P22001 whole entry): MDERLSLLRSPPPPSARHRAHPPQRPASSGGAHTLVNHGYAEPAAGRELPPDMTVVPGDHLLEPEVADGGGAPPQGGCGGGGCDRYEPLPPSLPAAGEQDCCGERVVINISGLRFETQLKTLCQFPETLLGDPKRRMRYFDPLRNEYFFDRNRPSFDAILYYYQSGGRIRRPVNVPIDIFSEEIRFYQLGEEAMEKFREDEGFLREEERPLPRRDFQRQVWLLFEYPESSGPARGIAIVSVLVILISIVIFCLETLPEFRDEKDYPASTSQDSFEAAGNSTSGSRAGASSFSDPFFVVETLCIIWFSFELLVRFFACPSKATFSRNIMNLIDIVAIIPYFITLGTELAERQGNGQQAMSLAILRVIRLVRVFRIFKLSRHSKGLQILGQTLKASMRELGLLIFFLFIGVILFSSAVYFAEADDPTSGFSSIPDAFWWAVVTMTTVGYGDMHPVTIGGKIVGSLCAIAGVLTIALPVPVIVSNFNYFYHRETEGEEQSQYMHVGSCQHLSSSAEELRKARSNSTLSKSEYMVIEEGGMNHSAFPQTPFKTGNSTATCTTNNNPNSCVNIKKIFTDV

In the case of `c1ccc(OCCCCOc2cccc3ccccc23)cc1`, the IC50 [1] is reported as 15000 nM.

`COc1cc2nc3occc3c(OCCCCOc3ccccc3)c2cc1OC` gave an IC50 [2] of 480 nM, an IC50 [1] of 150 nM and a Ratio IC50 (Kv1.5/Kv1.3) [3] of 3.2.

For `COc1cccc2c(=O)c3ccccc3n(CCCCOc3ccccc3)c12`, the IC50 [2] was 450 nM, the IC50 [1] was 165 nM and the Ratio IC50 (Kv1.5/Kv1.3) [3] was 2.73.

With `Cc1cc(=O)c2c(OCCCCOc3ccccc3)c3ccoc3cc2o1` the IC50 [2] was 310 nM, the IC50 [1] was 233 nM and the Ratio IC50 (Kv1.5/Kv1.3) [3] was 1.33.

Work on `O=c1ccc2c(OCCCCOc3ccccc3)c3ccoc3cc2o1` yielded an IC50 [2] of 45 nM, a half-life [4] of 3 h and a half-life [5] of 6.7 h.

`COc1c2occc2c(OCCCCOc2ccccc2)c2c(=O)cc(C)oc12` showed an IC50 [2] of 2500 nM, an IC50 [1] of 1500 nM and a Ratio IC50 (Kv1.5/Kv1.3) [3] of 1.67.

Work on `O=C1c2ccccc2C(=O)c2c(OCCCCOc3ccccc3)cccc21` yielded an IC50 [2] of 10000 nM, an IC50 [1] of 7000 nM and a Ratio IC50 (Kv1.5/Kv1.3) [3] of 1.43.

Work on `O=c1ccoc2cc3occc3c(OCCCCOc3ccccc3)c12` yielded an IC50 [2] of 200 nM and an IC50 [1] of 170 nM.

`O=c1ccc2c(OCCCCOc3ccccc3)cccc2o1` showed an IC50 [2] of 520 nM, an IC50 [1] of 150 nM and a Ratio IC50 (Kv1.5/Kv1.3) [3] of 3.47.

Work on `O=c1c(OCCCCOc2ccccc2)c(-c2ccccc2)oc2ccccc12` yielded an IC50 [2] of 10000 nM, an IC50 [1] of 1000 nM and a Ratio IC50 (Kv1.5/Kv1.3) [3] of 10.

`O=c1cc(OCCCCOc2ccccc2)c2ccccc2o1` showed an IC50 [2] of 1500 nM, an IC50 [1] of 890 nM and a Ratio IC50 (Kv1.5/Kv1.3) [3] of 1.69.

`c1ccc(OCCCCOc2ncnc3ccccc23)cc1` showed an IC50 [2] of 25000 nM.

With `c1ccc(OCCCCOc2c3ccccc3nc3occc23)cc1` the IC50 [2] was 2000 nM, the IC50 [1] was 1000 nM and the Ratio IC50 (Kv1.5/Kv1.3) [3] was 2.

Work on `S=c1ccc2c(OCCCCOc3ccccc3)c3ccoc3cc2o1` yielded an IC50 [2] of 380 nM, an IC50 [1] of 17 nM and a Ratio IC50 (Kv1.5/Kv1.3) [3] of 22.

`O=c1c2ccccc2n(CCCCOc2ccccc2)c2occc12` showed an IC50 [2] of 2000 nM, an IC50 [1] of 1000 nM and a Ratio IC50 (Kv1.5/Kv1.3) [3] of 2.

`c1ccc(OCCCCOc2cccc3occc23)cc1` gave an IC50 [2] of 1000 nM and an IC50 [1] of 650 nM.

In the case of `Cn1c(=O)cc(OCCCCOc2ccccc2)c2ccccc21`, the IC50 [2] is reported as 1500 nM and the IC50 [1] is reported as 670 nM.

With `c1ccc(OCCCCOc2ccccc2)cc1` the IC50 [1] was 20000 nM.

In the case of `COc1c2occc2c(OC)c2c(OCCCCOc3ccccc3)cc(=O)oc12`, the IC50 [2] is reported as 850 nM, the IC50 [1] is reported as 450 nM and the Ratio IC50 (Kv1.5/Kv1.3) [3] is reported as 1.89.

`O=c1ccc2cc3ccoc3c(OCCCCOc3ccccc3)c2o1` showed an IC50 [2] of 1000 nM and an IC50 [1] of 1000 nM.

Work on `c1ccc(OCCCCOC2c3ccccc3Oc3ccccc32)cc1` yielded an IC50 [2] of 15000 nM and an IC50 [1] of 12000 nM.

Compound `COc1c2ccoc2cc2oc(=O)ccc12` [BERGAPTEN] has an IC50 [2] of 177000 nM, an IC50 [1] of 101000 nM and a Ratio IC50 (Kv1.5/Kv1.3) [3] of 1.75.

`COc1c2ccoc2c(OCCCCOc2ccccc2)c2oc(=O)cc(C)c12` showed an IC50 [2] of 280 nM, an IC50 [1] of 318 nM and a Ratio IC50 (Kv1.5/Kv1.3) [3] of 0.88.

Work on `c1ccc(OCCCCOc2ccnc3ccccc23)cc1` yielded an IC50 [2] of 3500 nM, an IC50 [1] greater than 10000 nM and a Ratio IC50 (Kv1.5/Kv1.3) [3] of less than 0.35.
